Assay [1] relates to IPEC-J2. In words: Induction of claudin-4 protein expression in porcine IPEC-J2 cells at 20 uM after 6 days by Western blot analysis. The class given is functional, cell-based. The conditions noted are these: Sus scrofa domesticus, time 6.0 day. The essentials: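 Inserts were treated apically with 20 μM from day 7, with medium renewed at day 10. At day 13 cells were lysed and protein equalized by BCA, then run on SDS–PAGE and transferred to nitrocellulose. Blots were probed with mouse anti-claudin 4 and an HRP secondary and detected by ECL. Band intensity was normalized to β-actin and expressed as fold over PBS control.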
In general terms: Immunoblotting shows a protein as a band on a membrane.

Assay [2] concerns IPEC-J2. In words: Induction of porcine IPEC-J2 cells monolayer development assessed as increase in transepithelial electrical resistance at 20 uM after 6 days by voltammetric method. The class given is functional, cell-based. The conditions noted are these: Sus scrofa domesticus, time 6.0 day. The essentials: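 IPEC-J2 cells were seeded at 5 × 10^5/insert (0.4 μm PET) and cultured until TEER exceeded 1 kΩ cm2 (day 7). Apical medium was then replaced with 20 μM compound or PBS and renewed at day 10, with basolateral medium changed in parallel. TEER was read with an EVOM2 chopstick electrode at days 10 and 13. Mann–Whitney test versus PBS.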

Molecules are shown by their SMILES. The source made the active and inactive calls. The calls are words filed in the database; no cut-off is given here.

With `O=C(O[C@@H]1COC(=O)c2cc(O)c(O)c(O)c2-c2c(cc(O)c(O)c2O)C(=O)O[C@H]1[C@@H]1OC(=O)c2cc(O)c(O)c(O)c2-c2c(O)c(O)c(O)c3c2C(=O)O[C@H]1[C@@H]3O)c1cc(O)c(O)c(O)c1Oc1cc2c(c(O)c1O)-c1c(cc(O)c(O)c1O)C(=O)OC[C@H]1OC(=O)c3cc(O)c(O)c(O)c3-c3c(O)c(O)c(O)c4c3C(=O)O[C@H]([C@H]3OC(=O)c5c-4c(O)c(O)c(O)c5[C@@H]3O)[C@@H]1OC2=O`, the outcome in the assay on IPEC-J2 [1] and in the assay on IPEC-J2 [2] was Active.
`O=C(O[C@@H]1COC(=O)c2cc(O)c(O)c(O)c2-c2c(cc(O)c(O)c2O)C(=O)O[C@H]1[C@@H]1OC(=O)c2cc(O)c(O)c(O)c2-c2c(O)c(O)c(O)c3c2C(=O)O[C@H]1[C@H]3O)c1cc(O)c(O)c(O)c1Oc1cc2c(c(O)c1O)-c1c(cc(O)c(O)c1O)C(=O)OC[C@H]1OC(=O)c3cc(O)c(O)c(O)c3-c3c(O)c(O)c(O)c4c3C(=O)O[C@H]([C@H]3OC(=O)c5c-4c(O)c(O)c(O)c5[C@@H]3O)[C@@H]1OC2=O`: the result with IPEC-J2 [1] and in the assay on IPEC-J2 [2] was Active.
For `O=C1OC[C@H]2OC(=O)c3cc(O)c(O)c(O)c3-c3c(O)c(O)c(O)c4c3C(=O)O[C@H]([C@H]3OC(=O)c5c-4c(O)c(O)c(O)c5[C@@H]3O)[C@@H]2OC(=O)c2cc(O)c(O)c(O)c2-c2c1cc(O)c(O)c2O`, the outcome in the assay with IPEC-J2 [2] was Active.

The values above are taken from ChEMBL document CHEMBL4673343, “Lythrum salicaria Ellagitannins Stimulate IPEC-J2 Cells Monolayer Formation and Inhibit Enteropathogenic Escherichia coli Growth and Adhesion” (J Nat Prod, 2020).
